These results are taken from publication PMC4893934 (European journal of medicinal chemistry, 2016).

The subject of data set [1] is mutant IDH1 activity (2-HG production) in IDH1-R132H-mutated astrocytoma cell line. In kind it is cell-based. Particulars: 50 µM, 8 h post-incubation, IDH1-mutated astrocytoma cells. A digest of the protocol: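 Isogenic anaplastic astrocytoma lines (WHO grade III-derived subclone with native IDH1-R132H; WT-IDH1 control) were seeded in duplicate at 30,000/well. At confluency, medium was replaced with test compound at 50 µM final (from 20 mM DMSO stock), n=2/experiment, under standard culture conditions. Supernatant was sampled at 4 and 8 h and stored at -80°C. D-2-HG was measured by LC-MS/MS. Controls were vehicle-treated mutant and WT cells.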

Another data set concerns the target IDH1-R132H (Homo sapiens, UniProt O75874, R132H). The experiment in a line: Mutant IDH1 inhibition assay with purified enzyme. It counts as biochemical. To be noted: for IC50: IC50 against the mutant IDH1, purified IDH1-R132H enzyme; for inhibition at 392 µM: read-out: maximal enzyme inhibition (inhibitory efficiency), purified IDH1-R132H enzyme, tested range 0.19 – 392 µM.

The next data set has as its target mutant IDH1-R132H enzyme. Particulars: read-out: IC50 against the mutant IDH1-R132H enzyme; cited from earlier work.
The nature of data set [2]: Tissue distribution studies. It counts as in vivo, BALB/C mice. To be noted: for Biodistribution, Bladder / Biodistribution, Blood / Biodistribution, Bone / Biodistribution, Brain / Biodistribution, Heart / Biodistribution, Intestines / Biodistribution, Kidneys / Biodistribution, Liver / Biodistribution, Lungs / Biodistribution, Muscle / Biodistribution, Skin / Biodistribution, Spleen / Biodistribution, Stomach / Biodistribution, Thyroid: mean ± SD, n=5.

Data set [3] relates to IDH1-R132H mutant and WT-IDH1 astrocytoma cell lines. Description: Cell uptake studies of labeled inhibitors. In kind it is cell-based. To be noted: for cell uptake, % of the added activity: mutant IDH1 cell line. The method in brief: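 IDH1-R132H and isogenic WT-IDH1 astrocytoma cells were plated about 24 h ahead at 20,000–30,000/well, then PBS-washed. Cells were incubated with radioiodinated test compound (~3.7 kBq/well) in culture medium at 37°C, 5% CO2, for 0.25–4 h. Co-incubation used unlabeled analog (0–100 µM) for 3 h, or 0.1%/1% versus 10% FBS. After ice-cold PBS washes and 5 min RT lysis, lysate, supernatant and washes were gamma-counted. Uptake is % incubation dose/well.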

[4] abbreviates: 5 min after i.v. injection, listed as 125I-labeled 1.

Structures are written as SMILES. Several values for one entry are separate records, joined by “and”; a condition that tells them apart may be missing. Equal values may be shown once.

Sequence of IDH1-R132H (O75874 whole entry R132H): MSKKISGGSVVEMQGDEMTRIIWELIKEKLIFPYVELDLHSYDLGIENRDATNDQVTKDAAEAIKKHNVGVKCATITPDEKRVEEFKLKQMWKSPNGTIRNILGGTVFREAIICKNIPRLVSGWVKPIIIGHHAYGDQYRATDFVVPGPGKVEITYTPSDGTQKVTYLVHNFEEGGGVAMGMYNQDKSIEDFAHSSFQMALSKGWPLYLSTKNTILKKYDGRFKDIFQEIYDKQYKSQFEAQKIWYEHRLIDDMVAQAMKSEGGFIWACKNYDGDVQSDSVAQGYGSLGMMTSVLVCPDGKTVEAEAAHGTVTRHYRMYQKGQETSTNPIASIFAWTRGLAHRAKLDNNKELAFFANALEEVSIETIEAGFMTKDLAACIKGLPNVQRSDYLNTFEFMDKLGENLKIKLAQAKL

The IC50 is the concentration needed to halve the response being measured. The inhibition is the percentage by which the read-out fell short of the control. `CCCCc1ccc(NS(=O)(=O)c2ccc(C)c(C(=O)N3CCN(c4ccccc4I)CC3)c2)cc1` [Compound 1, N-(4-Butylphenyl)-3-(4-(2-iodophenyl)piperazine-1-carbonyl)-4-methylbenzenesulfonamide]: the “decrease of 2-HG concentration in mutant IDH1 cell supernatants” value in data set [1] was determined as 43%. At IDH1-R132H (0.19 – 392 µM), the concentration for half-maximal inhibition (IC50) is 1.7 µM and ~2 µM. In addition, on IDH1-R132H, the inhibition at 392 µM was roughly 100%.
In the case of `CCCCc1ccc(NS(=O)(=O)c2ccc(C)c(C(=O)N3CCN(c4ccc(I)cc4)CC3)c2)cc1` [Compound 2, N-(4-Butylphenyl)-3-(4-(4-iodophenyl)piperazine-1-carbonyl)-4-methylbenzenesulfonamide], on IDH1-R132H (purified IDH1-R132H enzyme, 0.19 – 392 µM), the “activity against mutant IDH1 (in words)” value was “did not show any significant activity”.
In the case of `CCCCc1ccc(NS(=O)(=O)c2ccc(C)c(C(=O)N3CCN(c4ccccc4OCCF)CC3)c2)cc1` [Compound 4, N-(4-Butylphenyl)-3-(4-(2-(2-fluoroethoxy)phenyl)piperazine-1-carbonyl)-4-methylbenzenesulfonamide], the “decrease of 2-HG concentration in mutant IDH1 cell supernatants” value in data set [1] worked out at 50%. At IDH1-R132H (0.19 – 392 µM), the IC50 was 2.3 µM and ~2 µM. For the same compound, the inhibition at 392 µM on IDH1-R132H was roughly 100%.
Take `CCCCc1ccc(NS(=O)(=O)c2ccc(C)c(C(=O)N3CCN(c4ccc(OCCF)cc4)CC3)c2)cc1` [Compound 5, N-(4-Butylphenyl)-3-(4-(4-(2-fluoroethoxy)phenyl)piperazine-1-carbonyl)-4-methylbenzenesulfonamide]: the half-inhibitory concentration (IC50) against IDH1-R132H (0.19 – 392 µM) was determined as 1.2 µM. For the same compound, on IDH1-R132H (purified IDH1-R132H enzyme, tested range 0.19 – 392 µM, 392 µM), the “maximal enzyme inhibition (inhibitory efficiency)” value is recorded as 26.4%. In addition, the inhibition at 392 µM at IDH1-R132H is roughly 30%.
In the case of `COc1ccccc1N1CCN(C(=O)c2cc(S(=O)(=O)Nc3ccc(CCCF)cc3)ccc2C)CC1` [Compound 6, N-(4-(3-Fluoropropyl)phenyl)-3-(4-(2-methoxyphenyl)piperazine-1-carbonyl)-4-methylbenzenesulfonamide], the IC50 on IDH1-R132H (0.19 – 392 µM) stood at 2.7 µM. In addition, the inhibition at 392 µM at IDH1-R132H came to 99%.
In turn, `COc1ccccc1N1CCN(C(=O)c2cc(S(=O)(=O)Nc3ccc(CCCCF)cc3)ccc2C)CC1` [Compound 7, N-(4-(4-Fluorobutyl)phenyl)-3-(4-(2-methoxyphenyl)piperazine-1-carbonyl)-4-methylbenzenesulfonamide] returned an IC50 at IDH1-R132H (0.19 – 392 µM) of 2.4 µM. Also, at IDH1-R132H, the inhibition at 392 µM came out at 81%.
`CCCCc1ccc(NS(=O)(=O)c2ccc(C)c(C(=O)N3CCN(c4ccccc4OC)CC3)c2)cc1` [Compound A, N-(4-butylphenyl)-3-(4-(2-methoxyphenyl)piperazine-1-carbonyl)-4-methylbenzenesulfonamide, reference compound]: the IC50 was less than 1 µM at mutant IDH1-R132H enzyme and 2.2 µM at IDH1-R132H (0.19 – 392 µM). Moreover, the inhibition at 392 µM at IDH1-R132H was roughly 100%.
With `CCCCc1ccc(NS(=O)(=O)c2ccc(C)c(C(=O)N3CCN(c4ccccc4[125I])CC3)c2)cc1` [[^125I]1, N-(4-Butylphenyl)-3-(4-(2-[^125I]iodophenyl)piperazine-1-carbonyl)-4-methylbenzenesulfonamide], the “uptake in the brain” value in data set [2] (1 – 4 h after injection) was no more than 0.07 %ID/g. In addition, in data set [2] (5 min after i.v. injection), the “Biodistribution, Bladder” value stood at 0.03 ± 0.01 %ID; the “Biodistribution, Blood” value is on record as “about 12 %ID”; the “Biodistribution, Bone” value came out at 3.92 ± 1.45 %ID; the “Biodistribution, Brain” value is listed as 0.15 ± 0.05 %ID. Besides, in data set [2] (5 min after i.v. injection), the “Biodistribution, Heart” value came out at 1.11 ± 0.39 %ID; the “Biodistribution, Intestines” value worked out at 6.37 ± 5.80 %ID; the “Biodistribution, Kidneys” value is recorded as 3.50 ± 1.08 %ID; the “Biodistribution, Liver” value is given as “About 30 %ID”. For the same compound, in data set [2] (5 min after i.v. injection), the “Biodistribution, Lungs” value is 1.69 ± 0.83 %ID; the “Biodistribution, Muscle” value is 13.79 ± 4.85 %ID; the “Biodistribution, Skin” value is 3.31 ± 0.74 %ID; the “Biodistribution, Spleen” value is given as 0.36 ± 0.12 %ID. Further, in data set [2] (5 min after i.v. injection), the “Biodistribution, Stomach” value turned out to be 0.40 ± 0.12 %ID and the “Biodistribution, Thyroid” value was found to be 0.32 ± 0.18 %ID. In data set [2] (setting [4]), the “Biodistribution, Blood” value came out at 11.83 ± 1.99 %ID and the “Biodistribution, Liver” value came to 29.43 ± 5.60 %ID. Besides, in data set [2] (5 min after injection), the “activity concentration in the thyroid gland” value turned out to be 1.69 ± 0.93 %ID/g and the “uptake in the brain” value was 0.39 ± 0.13 %ID. Besides, in data set [2] (1 h after i.v. injection), the “Biodistribution, Bladder” value is listed as 0.01 ± 0.01 %ID; the “Biodistribution, Blood” value turned out to be 0.71 ± 0.27 %ID; the “Biodistribution, Bone” value was found to be 1.21 ± 0.14 %ID; the “Biodistribution, Brain” value was 0.03 ± 0.01 %ID. In data set [2] (1 h after i.v. injection), the “Biodistribution, Heart” value came to 0.12 ± 0.02 %ID; the “Biodistribution, Intestines” value was 38.13 ± 1.49 %ID; the “Biodistribution, Kidneys” value amounted to 0.88 ± 0.14 %ID; the “Biodistribution, Liver” value was determined as 13.30 ± 0.69 %ID. Besides, in data set [2] (1 h after i.v. injection), the “Biodistribution, Lungs” value was 0.17 ± 0.02 %ID; the “Biodistribution, Muscle” value is reported as 8.21 ± 0.77 %ID; the “Biodistribution, Skin” value came to 2.90 ± 1.07 %ID; the “Biodistribution, Spleen” value is 0.05 ± 0.01 %ID. In addition, in data set [2] (1 h after i.v. injection), the “Biodistribution, Stomach” value came to 0.65 ± 0.18 %ID and the “Biodistribution, Thyroid” value is listed as 0.04 ± 0.03 %ID. In data set [2] (1 h after injection), the “maximum excreted into the urine” value turned out to be 2.84 % ID. In data set [2] (2 h after i.v. injection), the “Biodistribution, Bladder” value turned out to be 0.02 ± 0.03 %ID; the “Biodistribution, Blood” value is given as 0.29 ± 0.09 %ID; the “Biodistribution, Bone” value was determined as 0.60 ± 0.29 %ID; the “Biodistribution, Brain” value is given as 0.02 ± 0.01 %ID. In addition, in data set [2] (2 h after i.v. injection), the “Biodistribution, Heart” value is listed as 0.04 ± 0.01 %ID; the “Biodistribution, Intestines” value was 53.24 ± 7.84 %ID; the “Biodistribution, Kidneys” value is 0.43 ± 0.15 %ID; the “Biodistribution, Liver” value is 6.57 ± 1.77 %ID. Also, in data set [2] (2 h after i.v. injection), the “Biodistribution, Lungs” value turned out to be 0.07 ± 0.03 %ID; the “Biodistribution, Muscle” value came to 3.91 ± 0.87 %ID; the “Biodistribution, Skin” value stood at 1.25 ± 0.53 %ID; the “Biodistribution, Spleen” value is listed as 0.03 ± 0.01 %ID. In addition, in data set [2] (2 h after i.v. injection), the “Biodistribution, Stomach” value is on record as 0.63 ± 0.82 %ID and the “Biodistribution, Thyroid” value is 0.05 ± 0.05 %ID. For the same compound, the “activity in the hepatobiliary system” value in data set [2] (2 h after injection) is “approximately 60 % ID”. In data set [2] (4 h after i.v. injection), the “Biodistribution, Bladder” value is given as 0.01 ± 0.01 %ID; the “Biodistribution, Blood” value was “about 0.13 %ID”; the “Biodistribution, Bone” value is on record as 0.22 ± 0.14 %ID; the “Biodistribution, Brain” value was 0.01 ± 0.00 %ID. Besides, in data set [2] (4 h after i.v. injection), the “Biodistribution, Heart” value was 0.01 ± 0.00 %ID; the “Biodistribution, Intestines” value is recorded as 41.40 ± 6.02 %ID; the “Biodistribution, Kidneys” value was 0.16 ± 0.03 %ID; the “Biodistribution, Liver” value is on record as 3.41 ± 0.62 %ID. Also, in data set [2] (4 h after i.v. injection), the “Biodistribution, Lungs” value was determined as 0.03 ± 0.01 %ID; the “Biodistribution, Muscle” value is on record as 1.57 ± 0.34 %ID; the “Biodistribution, Skin” value is listed as 0.56 ± 0.09 %ID; the “Biodistribution, Spleen” value worked out at 0.01 ± 0.01 %ID. Moreover, in data set [2] (4 h after i.v. injection), the “Biodistribution, Stomach” value is listed as 1.22 ± 2.12 %ID and the “Biodistribution, Thyroid” value is on record as 0.06 ± 0.03 %ID. The “Biodistribution, Blood” value in data set [2] (4 h after i.v. injection, listed as 125I-labeled 1) worked out at 0.13 ± 0.01 %ID. Further, in data set [2] (4 h after injection), the “activity concentration in the thyroid gland” value was determined as 0.42 ± 0.16 %ID/g and the “activity concentration in the vital organs except liver” value was less than 0.2 % ID/g. Further, the “average uptake ratio mutant-IDH1 / WT-IDH1 cell lines” value in data set [3] (2 h incubation) worked out at 1.66. Further, the “maximal increase in uptake versus no-carrier-added tracer” value in data set [3] (co-incubation with 10 µM unlabeled 1, 3 h) is reported as 53 fold. For the same compound, the “cell uptake, % of the added activity” value in data set [3] (15 min incubation) is listed as “about 0.5%”. Also, the “cell uptake, % of the added activity” value in data set [3] (3 h incubation) is on record as 0.80 ± 0.04%.
